pIC50, pKi: −log10 of the molar value.
Columns and labels:
Staphylococcus aureus = assay: Inhibition of staphyloxanthin biosynthesis in Staphylococcus aureus Pig1 isolate after 72 hrs; format: functional, organism-based; details: PIG1, 72 h
Method in brief: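 Wild-type clinical isolate Pig1 grown in THB (1 mL) with serially diluted compounds, 37 °C, 72 h, in duplicate. Cells centrifuged and washed twice with PBS. Pigment extracted with methanol, OD read at 450 nm. IC50 from dose-response fit of OD data.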

[1] = molecular target: T1, 4,4'-diapophytoene synthase (Staphylococcus aureus, UniProt A9JQL9); assay: Inhibition of Staphylococcus aureus dehydrosqualene synthase expressed in Escherichia coli BL21 (DE3) cells by continuous spectrophotometric assay
T1 sequence (A9JQL9 whole entry): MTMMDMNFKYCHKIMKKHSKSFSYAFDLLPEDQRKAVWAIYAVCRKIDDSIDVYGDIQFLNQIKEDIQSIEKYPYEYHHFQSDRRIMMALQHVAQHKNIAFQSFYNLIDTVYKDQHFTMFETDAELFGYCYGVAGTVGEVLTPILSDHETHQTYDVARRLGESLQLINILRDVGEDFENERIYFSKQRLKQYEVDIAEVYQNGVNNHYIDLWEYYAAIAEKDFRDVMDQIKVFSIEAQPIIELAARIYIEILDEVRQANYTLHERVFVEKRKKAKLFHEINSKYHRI
Method in brief: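 His-tagged S. aureus CrtM, Ni-NTA purified after IPTG induction (1 mM, 4 h). Compounds preincubated with 2 μg CrtM for 30 min at 20 °C. Phosphate release followed by continuous spectrophotometric coupled assay. IC50 from dose-response fit; Ki derived from IC50 and reported Km.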

BL21-DE3 [2] = assay: Selectivity ratio of IC50 for human squalene synthase to IC50 for Staphylococcus aureus dehydrosqualene synthase expressed in Escherichia coli BL21 (DE3) cells
BL21-DE3 [3] = assay: Selectivity ratio of IC50 for human squalene synthase to IC50 for Staphylococcus aureus dehydrosqualene synthase expressed in Escherichia coli BL21 (DE3) cells assessed as relative selectivity relative to potassium 4-(3-phenoxyphenyl)-1-phosphonatobutane-1-sulfonate
Squalene synthase = molecular target: T2, Squalene synthase (Homo sapiens, UniProt P37268); assay: Inhibition of human recombinant squalene synthase expressed in Escherichia coli BL21 (DE3) cells assessed as formation of 1,10-dioic acid metabolite by liquid scintillation
T2 sequence (P37268 whole entry): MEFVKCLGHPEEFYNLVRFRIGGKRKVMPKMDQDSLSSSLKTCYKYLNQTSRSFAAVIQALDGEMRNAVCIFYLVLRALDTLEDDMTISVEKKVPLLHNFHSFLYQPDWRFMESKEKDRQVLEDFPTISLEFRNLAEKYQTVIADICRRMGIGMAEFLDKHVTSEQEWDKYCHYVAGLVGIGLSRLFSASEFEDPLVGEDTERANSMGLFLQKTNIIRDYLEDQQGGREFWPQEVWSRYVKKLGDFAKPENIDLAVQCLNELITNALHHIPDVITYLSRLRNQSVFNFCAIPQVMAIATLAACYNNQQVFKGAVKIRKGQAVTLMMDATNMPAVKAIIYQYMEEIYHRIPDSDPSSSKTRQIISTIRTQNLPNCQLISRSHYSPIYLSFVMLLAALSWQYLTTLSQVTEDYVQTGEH

SMILES	pIC50 (Staphylococcus aureus)	pIC50 [1]	other results
COc1ccc(Oc2ccc(F)cc2)cc1CCCC(P(=O)(O)O)S(=O)(=O)O (stereo not given)	4.86	–	–
O=P(O)(O)C(CCCc1cccc(Oc2ccc(F)cc2)c1)S(=O)(=O)O (stereo not given)	7.28	–	pKi [1]: 8.30
O=P(O)(O)C(CCCc1ccc(-c2ccc(C(F)(F)F)cc2)cc1)P(=O)(O)O	5.96	–	pKi [1]: 9.30; Ratio IC50 (BL21-DE3 [2]): 0.014; Ratio IC50 (BL21-DE3 [3]): 4.8
O=P(O)(O)C(Cc1cccc(Oc2ccccc2)c1)S(=O)(=O)O (stereo not given)	4.47	–	Ratio IC50 (BL21-DE3 [2]): 0.0022; Ratio IC50 (BL21-DE3 [3]): 0.8
O=P(O)(O)C(CCCc1cccc(Oc2ccc(-c3ccco3)cc2)c1)S(=O)(=O)O (stereo not given)	5.96	4.58	–
O=P(O)(O)C(CCCc1cccc(Oc2ccc(O)cc2)c1)S(=O)(=O)O (stereo not given)	5.17	–	–
O=P(O)(O)[C@H](CCCc1cccc(Oc2ccccc2)c1)S(=O)(=O)O	7.30	–	–
CCCc1ccc(Oc2cccc(CCCC(P(=O)(O)O)S(=O)(=O)O)c2)cc1 (stereo not given)	7.03	–	pKi [1]: 8.30
O=P(O)(O)C(CCCc1cccc(Oc2cc(F)cc(F)c2)c1)S(=O)(=O)O (stereo not given)	7.82	5.34	–
O=P(O)(O)C(CCCc1cccc(Oc2ccccc2)c1)S(=O)(=O)O (racemic)	6.96	–	–
O=P(O)(O)C(CCCc1cccc(Nc2ccccc2)c1)S(=O)(=O)O (stereo not given)	6.30	–	–
O=P(O)(O)C(CCCc1ccc(-c2ccc(F)cc2F)cc1)S(=O)(=O)O (stereo not given)	6.74	–	–
O=P(O)(O)[C@@H](CCCc1cccc(Oc2ccccc2)c1)S(=O)(=O)O	6.51	4.32	–
O=P(O)(O)C(CCCc1cccc(Oc2ccccc2F)c1)S(=O)(=O)O (stereo not given)	6.29	5.16	–
O=P(O)(O)C(CCc1cccc(Oc2ccccc2)c1)S(=O)(=O)O (stereo not given)	4.69	–	Ratio IC50 (BL21-DE3 [2]): 0.0011; Ratio IC50 (BL21-DE3 [3]): 0.4
Cc1ccc(-c2ccc(CCCC(P(=O)(O)O)S(=O)(=O)O)cc2)cc1 (stereo not given)	6.74	–	–
CCn1c2ccccc2c2cc(CCCC(P(=O)(O)O)S(=O)(=O)O)ccc21 (stereo not given)	3.58	–	–
O=P(O)(O)C(CCCc1ccc(-c2ccccc2)cc1)S(=O)(=O)O (stereo not given)	6.46	–	–
O=P(O)(O)C(CCCc1cccc(Oc2cccc(F)c2)c1)S(=O)(=O)O (stereo not given)	6.66	5.66	–

SMILES	pIC50 (Staphylococcus aureus)	pIC50 [1]	other results
O=P(O)(O)C(CCCc1cccc(Oc2ccc(Cl)cc2)c1)S(=O)(=O)O (stereo not given)	7.41	5.60	–
O=P(O)(O)C(CCCc1cccc(Oc2ccc(C(F)(F)F)cc2)c1)S(=O)(=O)O (stereo not given)	7.40	–	–
O=P(O)(O)C(CCCc1cccc(Oc2ccccc2C(F)(F)F)c1)S(=O)(=O)O (stereo not given)	6.34	4.27	–
O=P(O)(O)C(CCCc1cccc(Cc2ccccc2)c1)S(=O)(=O)O (stereo not given)	6.77	–	–
O=P(O)(O)C(CCCc1cccc(Oc2ccc3occc3c2)c1)S(=O)(=O)O (stereo not given)	7.82	5.68	–
O=P(O)(O)C(CCCc1cccc(Oc2ccc(Oc3ccccc3)cc2)c1)S(=O)(=O)O (stereo not given)	7.00	–	–
O=P(O)(O)C(CCCc1cccc(Oc2ccccc2Cc2ccccc2)c1)S(=O)(=O)O (stereo not given)	7.72	–	–
O=P(O)(O)C(CCCc1cccc(Oc2ccc(F)c(F)c2)c1)S(=O)(=O)O (stereo not given)	6.96	5.77	–
O=P(O)(O)C(CCCc1ccc(Oc2ccccc2)cc1)S(=O)(=O)O (stereo not given)	6.72	–	–
CC(C)(C)c1ccc(Oc2cccc(CCCC(P(=O)(O)O)S(=O)(=O)O)c2)cc1 (stereo not given)	7.68	–	–
CCCOc1cccc(-c2ccc(CCCC(P(=O)(O)O)S(=O)(=O)O)cc2)c1 (stereo not given)	6.31	–	–
O=P(O)(O)C(CCCc1cccc(Oc2ccc(Cl)c(Cl)c2)c1)S(=O)(=O)O (stereo not given)	7.96	5.66	–
O=P(O)(O)C(CCCc1cccc(Oc2cccc(C(F)(F)F)c2)c1)S(=O)(=O)O (stereo not given)	7.13	5.01	–
O=P(O)(O)C(CCCc1cccc(Oc2ccc(Cc3ccccc3)cc2)c1)S(=O)(=O)O (stereo not given)	7.31	–	–
O=P(O)(O)C(CCCc1ccc(-c2ccccc2)cc1)P(=O)(O)O	5.66	–	pKi [1]: 9.00
CP(=O)(O)C(CCCc1ccc(-c2ccccc2)cc1)P(=O)(O)O (stereo not given)	5.85	5.27	pIC50 (Squalene synthase): 7.14; Ratio IC50 (BL21-DE3 [2]): 0.014; Ratio IC50 (BL21-DE3 [3]): 4.7
O=P(O)(O)C(CCCc1cc(Oc2ccc(F)cc2)ccc1F)S(=O)(=O)O (stereo not given)	7.23	5.68	–
CCCCc1ccc(-c2ccc(CCCC(P(=O)(O)O)S(=O)(=O)O)cc2)cc1 (stereo not given)	6.80	–	–
O=P(O)(O)C(CCCc1cccc(Oc2cc(Cl)cc(Cl)c2)c1)S(=O)(=O)O (stereo not given)	7.29	5.20	–
